Measured values as given in ChEMBL document CHEMBL3872203, “Synthesis, anticancer activity and photostability of novel 3-ethyl-2-mercapto-thieno[2,3-d]pyrimidin-4(3H)-ones” (Eur J Med Chem, 2016).

Columns and labels:
[1] = Photostability of the compound in DMF at 4089 +/- 0.164 10^-5mol/L measured up to 240 mins in presence of UV-light by UV-vis spectrophotometric analysis; conditions: 4 h
[2] = Cytotoxicity against human HT-29 cells after 24 hrs by MTS assay; format: functional, cell-based; conditions: HT-29, 24 h
Procedure, shortened: (§1)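 Cells were exposed for 24 h to compound diluted 1:10, 1:100, 1:1000 and 1:10,000 from a 4 mg/ml DMSO stock; untreated controls were grown in non-modified medium. MTS was added for 2 h at 37 °C under 5% CO2, and absorbance was read at 490 nm. Viability is expressed as % of untreated control, averaged over three independent assays. EC50 or IC50 values were calculated from the plotted data.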

[3] = Cytotoxicity against human LEP-3 cells after 24 hrs by MTS assay; format: toxicity, cell-based
Procedure, shortened: as §1

[4] = Photostability of the compound in DMF at 3916 +/- 0.158 10^-5mol/L measured up to 240 mins in presence of UV-light by UV-vis spectrophotometric analysis; conditions: 4 h
[5] = Cytotoxicity against human MDA-MB-231 cells after 24 hrs by MTS assay; format: functional, cell-based; conditions: MDA-MB-231, 24 h
Procedure, shortened: as §1

[6] = Photostability of the compound in DMF at 2185 +/- 0.087 10^-5mol/L measured up to 240 mins in presence of UV-light by UV-vis spectrophotometric analysis; conditions: 4 h
[7] = Cytotoxicity against human HeLa cells after 24 hrs by MTS assay; format: functional, cell-based
Procedure, shortened: as §1

[8] = Photostability of the compound in DMF at 2275 +/- 0.091 10^-5mol/L measured up to 240 mins in presence of UV-light by UV-vis spectrophotometric analysis; conditions: 4 h
[9] = Photostability of the compound in DMF at 5242 +/- 0.209 10^-5mol/L measured up to 240 mins in presence of UV-light by UV-vis spectrophotometric analysis; conditions: 4 h
[10] = Cytotoxicity against human HepG2 cells after 24 hrs by MTS assay; format: functional, cell-based; conditions: HepG2, 24 h
Procedure, shortened: as §1

HT-29 = assay: Ratio of IC50 for human LEP-3 cells to IC50 for human HT-29 cells
[11] = Antiproliferative activity against human HeLa cells after 24 hrs by MTS assay; format: functional, cell-based
Procedure, shortened: as §1

[12] = Antiproliferative activity against human MDA-MB-231 cells after 24 hrs by MTS assay; format: functional, cell-based; conditions: MDA-MB-231, 24 h
Procedure, shortened: as §1

[13] = Antiproliferative activity against human HT-29 cells after 24 hrs by MTS assay; format: functional, cell-based; conditions: HT-29, 24 h
Procedure, shortened: as §1

[14] = Photostability of the compound in DMF assessed as drug degradation at 3128 +/- 0.125 10^-5mol/L measured after 240 mins in presence of UV-light by UV-vis spectrophotometric analysis; format: physicochemical; conditions: DMF solution under UV light; read-out: Drug degradation
[15] = Antiproliferative activity against human LEP-3 cells after 24 hrs by MTS assay; format: cell-based; conditions: LEP-3, 24 h
Procedure, shortened: as §1

[16] = Antiproliferative activity against human HepG2 cells after 24 hrs by MTS assay; format: functional, cell-based; conditions: HepG2, 24 h
Procedure, shortened: as §1

Stability [1] | Stability [4] | Stability [6] | Stability [8] | Stability [9] | degraded at 4 h [14] | SMILES | IC50 [2] | IC50 at 24 h [3] | IC50 [5] | IC50 [7] | IC50 [10] | Ratio IC50 (HT-29) | EC50 [11] | EC50 [12] | EC50 [13] | EC50 [15] | EC50 [16]
Stable | Stable | Stable | Stable | Stable |  | CCNc1nnc(CSc2nc3sc(C)c(C)c3c(=O)n2CC)s1 | 3.58 µM | 191 µM | 9.4 µM | 7.42 µM | 0.99 µM |  |  |  |  |  | 
Stable | Stable | Stable | Stable | Stable |  | CCNc1nnc(CSc2nc3sc4c(c3c(=O)n2CC)CCCC4)s1 | 0.001 µM | 9.77 µM |  |  | 9.8 µM | 100 | 9.28 µM | 0.001 µM |  |  | 

The next lines start with the compound.

SMILES | Stability [1] | Stability [4] | Stability [6] | Stability [8] | Stability [9] | degraded at 4 h [14] | IC50 [2] | IC50 at 24 h [3] | IC50 [5] | IC50 [7] | IC50 [10] | Ratio IC50 (HT-29) | EC50 [11] | EC50 [12] | EC50 [13] | EC50 [15] | EC50 [16]
CCNC(=S)NNC(=O)CSc1nc2sc(C)c(C)c2c(=O)n1CC |  |  |  |  |  | 30% |  | 0.01 µM |  |  |  |  | 0.43 µM | 8.86 µM | 0.085 µM |  | 
CCNc1nnc(CSc2nc3sc(C(=O)OCC)c(C)c3c(=O)n2CC)s1 | Stable | Stable | Stable | Stable | Stable |  | 9.12 µM | 0.089 µM | 2.13 µM | 0.83 µM | 9.51 µM |  |  |  |  |  | 
CCNC(=S)NNC(=O)CSc1nc2sc3c(c2c(=O)n1CC)CCCC3 | Stable | Stable | Stable | Stable | Stable |  |  |  |  |  |  |  | 7.97 µM | 9.33 µM | 1.13 µM | 8.25 µM | 2.72 µM
CCNC(=S)NNC(=O)CSc1nc2sc(C(=O)OCC)c(C)c2c(=O)n1CC | Stable | Stable | Stable | Stable | Stable |  | 7.38 µM | 0.8 µM | 0.000231 µM | 8.71 µM | 8.71 µM |  |  |  |  |  | 
